Tests used:
[1] = Pharmacokinetics studies in rats; type: in vivo; conditions: male, SD, rat, plasma, po, 50 mg/kg
[2] = tested on: Hep3B-luc in situ transplanted tumours; assay: Antitumour activity in Hep3B-luc orthotopic xenograft model; type: in vivo, BALB/c nude mice; conditions: intragastric 50 mg/kg ART once daily for 24 days, n=3
Method in brief: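 Female BALB/c nude mice, 6-8 weeks, received 3x10^6 Hep3B-luc cells in 0.02 ml PBS:Matrigel (1:1) in the left hepatic lobe. They were randomized into four groups (including untreated control) once tumour fluorescence reached ~10^7. Test formulations were given intragastrically once daily for 24 days. Tumour signal and body weight were measured twice weekly. Inhibition = (ROIcontrol−ROIdrug)/ROIcontrol ×100% from mean tumour signals.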

HepG2 cells = assay: Cellular uptake of NR-labelled NPs, flow cytometry; type: cell-based; conditions: HepG2, NR 50 µg/ml, 0.5, 1 or 4 h
Method in brief: (§1)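 Cells were seeded at 2x10^5 per well and cultured 24 h. They were co-incubated with Nile red-labelled nanoparticles at equal Nile red 50 µg/ml, then washed thrice with cold PBS and incubated a further 0.5, 1 or 4 h. Intracellular fluorescence was read by flow cytometry. Controls were untreated cells, free Nile red, and Nile red in unmodified PEG-PLGA nanoparticles.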

A549 cells = assay: Cellular uptake of NR-labelled NPs, flow cytometry; type: cell-based; conditions: A549, NR 50 µg/ml, 0.5, 1 or 4 h
Method in brief: as §1

[3] = Hepatoma-targeted and bio-distribution detection; type: in vivo, BALB/c nude mice; conditions: tumour model mice, intragastric NR 20 mg/kg

Row | SMILES | AUC(0-inf) [1] [ng·h/mL] | AUC(0-t) [1] [ng·h/mL] | Cmax [1] [ng/mL] | MRT [1] [min] | Tmax [1] [min] | half-life [1] [min] | Bioluminescence (ROI) (PG-21) [2] | Cellular fluorescence (uptake) (HepG2 cells) | Cellular fluorescence (uptake) (A549 cells) | In vivo NR fluorescence in whole body and liver [3]
1 | C[C@H]1[C@H](OC(=O)CCC(=O)O)O[C@@H]2O[C@@]3(C)CC[C@H]4[C@H](C)CC[C@@H]1[C@@]24OO3 [ART, Artesunate] | 2540 | 2540 | 4580 | 30 | 15 | 15 | 4.49±0.55 x10^9 photons/sec | – | – | –
2 | CCN(CC)c1ccc2nc3c4ccccc4c(=O)cc-3oc2c1 [NR, Nile red] | – | – | – | – | – | – | – | little fluorescence | little fluorescence | lower fluorescence levels at 2 h

— article PMC10580252 (Experimental and Therapeutic Medicine, 2023)
